The source made the active and inactive calls. The calls are words filed in the database; no cut-off is given here.
Key:
Saccharomyces cerevisiae = assay: Effect on growth of Yeast 9526-6-2 harboring pYES at 50 uM measured up to 60 hrs; assay type: organism-based; conditions: in vivo
Procedure, shortened: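 Control yeast carrying empty pYES and NS1-expressing NS1-pYES strain grown with DMSO or compound at 50 μM. Growth measured as OD600 at 22, 42 and 60 h.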

Influenza A virus [1] = assay: Antiviral activity against Influenza A virus (A/California/7/2009(H1N1)) infected in MDCK cells assessed as reduction in virus-induced cytopathic effect measured on day 5 by Celltiter-Glo luminescence assay; assay type: functional, organism-based; conditions: 120 h
Procedure, shortened: (§1)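 MDCK cells were infected with seasonal influenza A strains through NIAID resources and scored for protection from virus-induced cell death. Compounds were tested at four concentrations (0.8, 4, 20, 100 μM). EC50/EC90 (reduction of viral cell death) and CC50 (reduction of cell viability) were derived in μM, and SI50 = CC50/EC50.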

[2] = Apparent permeability across basolateral to apical side in human Caco2 cells measured after 2 hrs; assay type: ADME, cell-based; conditions: caco-2, 2 h
Procedure, shortened: (§2)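 Permeability was measured across Caco-2 monolayers in both directions, apical to basolateral and basolateral to apical. […] Runs were done with and without 3% BSA, and mass recovery (%) was reported for each direction. Efflux ratio = Papp B→A / Papp A→B.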

MDCK [3] = assay: Cytotoxicity against MDCK cells assessed as reduction in cell viability measured after 48 hrs by CellTiter Glo assay; assay type: cell-based, Canis lupus familiaris; conditions: dog
Procedure, shortened: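 MDCK cells were incubated with compound under the conditions of the 48 h replication assay. Cytotoxicity was read with the CellTiter-Glo ATP viability assay. Follow-up viability testing used 5, 10, 50 and 100 μM.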

Influenza A virus [4] = assay: Antiviral activity against Influenza A virus A/PR/8/34 (H1N1) infected in MDCK cells assessed as fold reduction in virus titer at 10 uM measured after 48 hrs by hemagglutination assay relative to control; assay type: functional, A/Puerto Rico/8/1934(H1N1)
Procedure, shortened: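 MDCK cells were infected with A/PR/8/34 (H1N1) at MOI 0.1 and incubated with compound for 48 h. Supernatant virus was then quantified by hemagglutination assay and standard TCID50 analysis. The single-concentration screen used 10 μM and reports fold reduction in titer. Dose-response runs used triplicate cultures, with percent titer decrease back-calculated from TCID50.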

[5] = Stability of the compound in mouse liver microsomes assessed as parent compound remaining measured immediately; assay type: ADME, Microsome; conditions: read-out: Stability
Procedure, shortened: (§3)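 Mouse liver microsomes; percent parent compound remaining measured at 0, 15 and 30 min.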

[6] = Aqueous kinetic solubility of the compound; assay type: physicochemical; conditions: buffer
Influenza A virus [7] = assay: Effect on NS1 protein expression in Influenza A virus A/PR/8/34 (H1N1) infected in MDCK cells at 20 uM by Western blot analysis; assay type: functional, organism-based; conditions: A/Puerto Rico/8/1934(H1N1)
Procedure, shortened: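 MDCK cells, uninfected or infected with A/PR/8/34, treated with DMSO or compound at 20 μM. NS1 protein detected by Western blot, with α-tubulin as loading control.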

[8] = molecular target: Non-structural protein 1 (Influenza A virus (strain A/Puerto Rico/8/1934 H1N1)) (UniProt P03496); assay: Inhibition of NS1 in Influenza A virus A/PR/8/34 (H1N1) infected in MDCK cells assessed as restoration of protein-induced reduction in IFN-beta mRNA expression at 20 uM measured after 6 hrs by RT-PCR analysis; assay type: cell-based; conditions: Influenza A virus (A/Puerto Rico/8/1934(H1N1))
Procedure, shortened: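 MDCK cells infected with A/PR/8/34 at MOI 2 and incubated 6 h with compound at 20 μM. Cells harvested; IFN-β and β-actin mRNA detected by RT-PCR. Poly(I:C) lane serves as positive control for IFN-β induction.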

[9] = Stability of the compound in mouse liver microsomes assessed as parent compound remaining measured after 30 mins; assay type: ADME, Microsome; conditions: read-out: Stability; procedure, shortened: as §3
[10] = Stability of the compound in mouse liver microsomes assessed as parent compound remaining measured after 15 mins; assay type: ADME, Microsome; conditions: read-out: Stability; procedure, shortened: as §3
Influenza B virus = assay: Antiviral activity against Influenza B virus (B/Brisbane/60/2008) infected in MDCK cells assessed as reduction in virus-induced cytopathic effect measured on day 5 by Celltiter-Glo luminescence assay; assay type: functional, organism-based
Influenza A virus H3N2 = assay: Antiviral activity against Influenza A virus (A/Brisbane/10/2007(H3N2)) infected in MDCK cells assessed as reduction in virus-induced cytopathic effect measured on day 5 by Celltiter-Glo luminescence assay; assay type: functional, organism-based; conditions: 120 h; procedure, shortened: as §1
[11] = (§4) Cytotoxicity against MDCK cells assessed as reduction in cell viability measured on day 5 by Celltiter-Glo luminescence assay; assay type: cell-based, Canis lupus familiaris; conditions: dog, MDCK cells; procedure, shortened: as §1
[12] = molecular target: Luciferin 4-monooxygenase (Photinus pyralis) (UniProt P08659); assay: Effect on firefly luciferase activity expressed in 293 cells at 50 uM by luminescence assay; assay type: cell-based
[13] = Apparent permeability across apical to basolateral side in human Caco2 cells measured after 2 hrs; assay type: ADME, cell-based; conditions: caco-2, 2 h; procedure, shortened: as §2
[14] = molecular target: Non-structural protein 1 (Influenza A virus (strain A/Puerto Rico/8/1934 H1N1)) (UniProt P03496); assay: Inhibition of Influenza A virus A/PR/8/34 (H1N1) NS1 expressed in 293 cells assessed as increase in poly(I:C)-induced IFN-beta reporter activity treated 16 hrs […] measured after 24 hrs by luciferase reporter gene assay; assay type: cell-based; conditions: Influenza A virus (A/Puerto Rico/8/1934(H1N1))
Procedure, shortened: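 293 cells co-transfected with a human IFN-β promoter-driven firefly luciferase reporter and NS1 expression constructs. At 16 h post-transfection, poly(I:C) 50 μg/mL plus compound (20 μM) or 1% DMSO added for a further 24 h; luciferase read by luminometer. Untransfected cells serve as baseline.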

[15] = AUC (infinity) in C57BL/6 mouse lung at 30 mg/kg, ip; assay type: ADME, organism-based; set-up: dose 30 mg/kg, route intraperitoneal, time infinity
Procedure, shortened: (§5)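 Male C57BL/6 mice received a single intraperitoneal dose of 30 mg/kg (N=3). Compound concentrations were followed over time in plasma, liver and lung. Tmax, Cmax, terminal t1/2, AUClast and AUCINF were derived from the mean concentration-time profiles.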

[16] = Cmax in C57BL/6 mouse liver at 30 mg/kg, ip; assay type: ADME, organism-based; set-up: dose 30 mg/kg, route intraperitoneal; procedure, shortened: as §5
[17] = Toxicity in C57BL/6 mouse assessed as effect on liver at 30 mg/kg, ip; assay type: organism-based; conditions: in vivo
[18] = Tmax in C57BL/6 mouse plasma at 30 mg/kg, ip; assay type: ADME, organism-based; conditions: C57BL/6, mouse, plasma, read-out: Tmax
Procedure, shortened: (§6)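 Male C57BL/6 mice, single intraperitoneal 30 mg/kg dose, N=3. Plasma, liver and lung concentrations followed over time to give concentration-time profiles, from which Tmax, Cmax, terminal t1/2, AUClast and AUCINF were derived.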

[19] = Tmax in C57BL/6 mouse liver at 30 mg/kg, ip; assay type: ADME, organism-based; procedure, shortened: as §6
[20] = AUC (infinity) in C57BL/6 mouse liver at 30 mg/kg, ip; assay type: ADME, organism-based; set-up: dose 30 mg/kg, time infinity, route intraperitoneal; procedure, shortened: as §5
[21] = Toxicity in C57BL/6 mouse assessed as adverse effect at 30 mg/kg, ip; assay type: organism-based; conditions: in vivo
[22] = Tmax in C57BL/6 mouse lung at 30 mg/kg, ip; assay type: ADME, organism-based; procedure, shortened: as §6
[23] = Terminal half life in C57BL/6 mouse lung at 30 mg/kg, ip; assay type: ADME, organism-based; conditions: read-out: beta t1/2 (converted); procedure, shortened: as §6
[24] = AUClast in C57BL/6 mouse lung at 30 mg/kg, ip; assay type: ADME, organism-based; set-up: dose 30 mg/kg, route intraperitoneal, time 0 - last; procedure, shortened: as §5
[25] = Cmax in C57BL/6 mouse plasma at 30 mg/kg, ip; assay type: ADME, organism-based; set-up: dose 30 mg/kg, route intraperitoneal; conditions: C57BL/6, mouse, plasma, read-out: Cmax; procedure, shortened: as §5
[26] = Toxicity in C57BL/6 mouse assessed as effect on lungs at 30 mg/kg, ip; assay type: organism-based; conditions: in vivo
[27] = Cmax in C57BL/6 mouse lung at 30 mg/kg, ip; assay type: ADME, organism-based; set-up: dose 30 mg/kg, route intraperitoneal; procedure, shortened: as §5
[28] = Terminal half life in C57BL/6 mouse liver at 30 mg/kg, ip; assay type: ADME, organism-based; conditions: read-out: beta t1/2 (converted); procedure, shortened: as §6
[29] = AUClast in C57BL/6 mouse plasma at 30 mg/kg, ip; assay type: ADME, organism-based; set-up: dose 30 mg/kg, route intraperitoneal, time 0 - last; procedure, shortened: as §5
[30] = AUC (infinity) in C57BL/6 mouse plasma at 30 mg/kg, ip; assay type: ADME, organism-based; set-up: dose 30 mg/kg, route intraperitoneal, time infinity; procedure, shortened: as §5
[31] = Terminal half life in C57BL/6 mouse plasma at 30 mg/kg, ip; assay type: ADME, organism-based; conditions: C57BL/6, mouse, plasma, read-out: beta t1/2 (converted); procedure, shortened: as §6
[32] = AUClast in C57BL/6 mouse liver at 30 mg/kg, ip; assay type: ADME, organism-based; set-up: dose 30 mg/kg, time 0 - last, route intraperitoneal; procedure, shortened: as §5
MDCK [33] = assay: as §4; assay type: cell-based, Canis lupus familiaris; conditions: dog, mdck; procedure, shortened: as §1

Non-structural protein 1 (Influenza A virus (strain A/Puerto Rico/8/1934 H1N1)), sequence (P03496 whole entry): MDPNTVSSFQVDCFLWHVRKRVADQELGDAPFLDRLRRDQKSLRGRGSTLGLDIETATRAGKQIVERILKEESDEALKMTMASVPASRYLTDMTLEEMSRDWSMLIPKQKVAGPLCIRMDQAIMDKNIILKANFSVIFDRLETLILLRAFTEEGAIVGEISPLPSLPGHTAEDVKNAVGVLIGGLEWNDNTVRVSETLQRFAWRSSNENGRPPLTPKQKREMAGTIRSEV
Luciferin 4-monooxygenase (Photinus pyralis), sequence (P08659 whole entry): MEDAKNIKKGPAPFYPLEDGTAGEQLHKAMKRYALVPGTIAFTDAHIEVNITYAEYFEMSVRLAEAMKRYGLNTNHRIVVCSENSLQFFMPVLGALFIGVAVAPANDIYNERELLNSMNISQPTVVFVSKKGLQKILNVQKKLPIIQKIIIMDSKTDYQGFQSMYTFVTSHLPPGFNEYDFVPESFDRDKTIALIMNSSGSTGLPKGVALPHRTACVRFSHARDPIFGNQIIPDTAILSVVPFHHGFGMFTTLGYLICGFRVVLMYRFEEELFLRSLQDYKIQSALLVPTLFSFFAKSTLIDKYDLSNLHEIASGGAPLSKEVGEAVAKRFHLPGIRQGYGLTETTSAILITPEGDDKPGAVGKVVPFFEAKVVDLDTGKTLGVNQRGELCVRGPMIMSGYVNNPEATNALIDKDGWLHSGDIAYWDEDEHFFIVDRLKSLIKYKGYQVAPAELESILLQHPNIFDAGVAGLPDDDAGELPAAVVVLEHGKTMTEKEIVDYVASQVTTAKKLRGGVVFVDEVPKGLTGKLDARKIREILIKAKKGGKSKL

Row | Structure (SMILES) | Activity (Saccharomyces cerevisiae) | EC50 (Influenza A virus [1]) [µM] | EC90 (Influenza A virus [1]) [µM] | Papp [2] [×10⁻⁶ cm/s] | Activity (MDCK [3]) | fold change (FC) (Influenza A virus [4]) | remaining at 0 min [5] [%] | Kinetic_solubility [6] [µM] | Activity (Influenza A virus [7]) | inhibition [8] | remaining at 0.5 h [9] [%] | remaining at 0.25 h [10] [%] | Activity (Influenza B virus) | EC50 (Influenza A virus H3N2) [µM] | EC90 (Influenza A virus H3N2) [µM] | CC50 at 5 day [11] [µM] | Activity [12] | Papp [13] [×10⁻⁶ cm/s] | inhibition [14] | other results
1 | Cc1nn(-c2ccc(Cl)cc2)c2nc(N)c(C#N)c(-c3ccc(O)c(O)c3)c12 | Non-Toxic | > 50 | > 50 | 2.64 | Non-Toxic | 256 | 100 | 1.9 | inactive | Active | 90 | 93 | inactive | > 50 | > 50 | 20.4 to 31.9 | inactive | 0.34 | Active | –
2 | COc1cc(-c2ccnc3c2c(C)nn3-c2cccc(C(F)(F)F)c2)ccc1O | Non-Toxic | – | – | 0.38 | Non-Toxic | – | 100 | 1.7 | – | – | 16 | 25 | – | – | – | 24.5 to 49 | – | 0.13 | – | AUC(0-inf) [15]: 49100 ng·h/mL; Cmax [16]: 64000 ng/mL; Activity [17]: Non-Toxic; Tmax [18]: 4.98 min; Tmax [19]: 4.98 min; AUC(0-inf) [20]: 120000 ng·h/mL; Activity [21]: Non-Toxic; Tmax [22]: 4.98 min; half-life [23]: 5 h; AUC(0-t) [24]: 49100 ng·h/mL; Cmax [25]: 4470 ng/mL; Activity [26]: Non-Toxic; Cmax [27]: 36200 ng/mL; half-life [28]: 5.3 h; AUC(0-t) [29]: 5960 ng·h/mL; AUC(0-inf) [30]: 5970 ng·h/mL; half-life [31]: 5.2 h; AUC(0-t) [32]: 119000 ng·h/mL
3 | CCOc1cc(-c2c(C#N)c(O)nc3c2c(C)nn3-c2ccc(F)cc2)ccc1O | – | 1.7 | 4.9 | – | Non-Toxic | 2 | – | – | – | – | – | – | inactive | 47.6 | > 50 | – | – | – | – | CC50 (MDCK [33]): > 50 µM
4 | COc1cc(-c2c(C#N)c(N)nc3c2c(C)nn3-c2ccc(F)cc2)ccc1O | Non-Toxic | 2.1 | 4.6 | – | Non-Toxic | 256 | 100 | 3 | inactive | Active | 60 | 74 | inactive | 10.1 | > 50 | 24.7 to 48.3 | inactive | – | Active | –

From ChEMBL document CHEMBL4316619 (Bioorg Med Chem Lett, 2019)
